Test results: ChEMBL document CHEMBL1126276, “Synthesis and antimalarial properties of 1-imino derivatives of 7-chloro-3-substituted-3,4-dihydro-1,9(2H,10H)-acridinediones and related structures” (J Med Chem, 1992)
Where “and” joins values, the source holds several entries; their conditions need not be identical. Equal values may be shown once.

Legend:
Format in all cases: functional
Plasmodium berghei [1] = test: Antimalarial activity Plasmodium berghei infected mice (Mus musculus) after 640 mg/kg subcutaneous dose
Procedure, shortened: (§1)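 […] in mice infected with a normal drug-sensitive P. berghei strain. Compound dissolved or suspended in sesame or peanut oil, given as a single subcutaneous dose 72 h postinfection.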

Plasmodium berghei [2] = test: Antimalarial activity in Plasmodium berghei infected mice (Mus musculus) after 320 mg/kg subcutaneous dose; procedure, shortened: as §1
Plasmodium berghei [3] = test: (§2) Antimalarial activity in Plasmodium berghei infected mice (Mus musculus) after 80 mg/kg subcutaneous dose; procedure, shortened: as §1
Plasmodium berghei [4] = test: Antimalarial activity in Plasmodium berghei infected mice (Mus musculus) after subcutaneous 160 mg/kg dose
Procedure, shortened: (§3)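 Normal drug-sensitive P. berghei strain in mice. Compound dissolved or suspended in sesame or peanut oil, given parenterally as a single subcutaneous dose 72 h postinfection.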

Plasmodium berghei [5] = test: Antimalarial activity in Plasmodium berghei infected mice (Mus musculus) after subcutaneous 640 mg/kg dose; procedure, shortened: as §3
Plasmodium berghei [6] = test: Antimalarial activity in Plasmodium berghei infected mice (Mus musculus) after subcutaneous 320 mg/kg dose; procedure, shortened: as §3
Plasmodium berghei [7] = test: Antimalarial activity in Plasmodium berghei infected mice (Mus musculus) after 160 mg/kg subcutaneous dose; procedure, shortened: as §1
Plasmodium berghei [8] = test: Antimalarial activity in Plasmodium berghei infected mice (Mus musculus) after 20 mg/kg subcutaneous dose; procedure, shortened: as §1
Plasmodium berghei [9] = test: Antimalarial activity in Plasmodium berghei infected mice (Mus musculus) after 40 mg/kg subcutaneous dose; procedure, shortened: as §1
Plasmodium berghei [10] = test: as §2; procedure, shortened: as §3; remark: listed apart in the source

| Compound | Delta mean survival time (Plasmodium berghei [1]) | Delta mean survival time (Plasmodium berghei [2]) | Delta mean survival time (Plasmodium berghei [3]) | No. of cured mice (Plasmodium berghei [4]) | No. of cured mice (Plasmodium berghei [5]) | No. of cured mice (Plasmodium berghei [6]) | Delta mean survival time (Plasmodium berghei [7]) | Delta mean survival time (Plasmodium berghei [8]) | Delta mean survival time (Plasmodium berghei [9]) | No. of cured mice (Plasmodium berghei [10]) | Delta mean survival time (Plasmodium berghei [9]; 40 mg/kg) | Delta mean survival time (Plasmodium berghei [1]; 640 mg/kg) | No. of cured mice (Plasmodium berghei [5]; 640 mg/kg) |
| --- | --- | --- | --- | --- | --- | --- | --- | --- | --- | --- | --- | --- | --- |
| O=C1CC(c2ccc(Cl)c(Cl)c2)Cc2nc3ccc(Cl)cc3c(O)c21 (centres undefined) | 11.2 | 10.2 | 2.1 | 1 | 2 | 1 | 7.7 | – | – | – | – | – | – |
| CN(C)CCC/N=C1\CC(c2ccncc2)Cc2nc3ccc(Cl)cc3c(O)c21 (centres undefined) | 4.3 | 2.5 | 1.3 | – | – | – | 1.3 | 0.7 | 0.1 | – | – | – | – |
| CC1C(=O)c2c(nc3ccc(Cl)cc3c2O)CC1c1ccc(Cl)cc1Cl (centres undefined) | – | 17 | 1.18 | 2 | 5 | 2 | 15 | 8.2 | – | 2 | 10 and 9.3 | – | – |
| O=c1c2c(n(O)c3ccc(Cl)cc13)CC(c1cccc(C(F)(F)F)c1)C/C2=N\C1CCN(Cc2ccccc2)CC1 (centres undefined) | 11.1 | 8.4 | 3.8 | 2 | 1 | – | 8.6 | – | 6.8 | – | – | – | – |
| O=C1CC(c2ccc(Cl)c(Cl)c2)Cc2c1c(=O)c1ccccc1n2O (centres undefined) | 12.6 | 7.7 | 3.1 | – | 2 | 1 | 5.1 | – | – | – | – | – | – |
| O=C1CC(C2CCCCC2)Cc2c1c(=O)c1cc(Cl)ccc1n2O (centres undefined) | 12.7 | 6.5 | 2.5 | – | 1 | – | 2.9 | – | – | – | – | – | – |
| CCC1/C(=N\CCCN(C)C)c2c(nc3ccc(Cl)cc3c2O)CC1c1ccc(C(F)(F)F)cc1 (centres undefined) | – | 10 | 5.3 | – | – | 2 | – | 0.3 | 3.3 | – | – | 6.7 and 10.2 | 4 and 3 |
| O=C1CC(c2cccc(Br)c2)Cc2c1c(=O)c1cc(Cl)ccc1n2O (centres undefined) | 7.9 | 10.7 | 5.9 | 1 | 4 | 1 | 9.2 | 0.1 | 2.5 | – | – | – | – |
| O=C1CC(c2ccc(C(F)(F)F)cc2)Cc2nc3ccc(Br)cc3c(O)c21 (centres undefined) | 12.8 | 10.6 | 3 | 1 | 4 | 3 | 4.4 | 3.6 | 5 | – | – | – | – |
| O=C1CC(c2c(Cl)cccc2Cl)Cc2c1c(=O)c1cc(Cl)ccc1n2O (centres undefined) | 11.2 | 23.9 | 5.1 | 1 | 2 | 3 | 5.8 | 0.7 | 1.5 | – | – | – | – |
| COCCC/N=C1\CC(c2cccc(C(F)(F)F)c2)Cc2c1c(=O)c1cc(Cl)ccc1n2O (centres undefined) | – | 13.8 | – | 1 | 5 | 3 | 5.1 | – | – | 1 | – | – | – |
| CC1C(=O)c2c(nc3ccc(Cl)cc3c2O)CC1c1ccc(Cl)c(C(F)(F)F)c1 (centres undefined) | 5.7 | 5 | 1.1 | 1 | 2 | 1 | 1.5 | 0.9 | 0.7 | – | – | – | – |
| COc1ccc(C2C/C(=N\CCCN(C)C)c3c(n(O)c4ccc(Cl)cc4c3=O)C2)cc1 (centres undefined) | 8.4 | 6.5 | 0.1 | – | 3 | – | 0.7 | – | – | – | – | – | – |
| O=C1CC(c2cccc3ccccc23)Cc2c1c(=O)c1cc(Cl)ccc1n2O (centres undefined) | 13.7 | 5.7 | 2.3 | – | 4 | 2 | 6.9 | – | – | – | – | – | – |
| CN(C)CCC/N=C1\CC(c2ccc([N+](=O)[O-])cc2)Cc2nc3ccc(Cl)cc3c(O)c21 (centres undefined) | 11.8 | 11.6 | 3 | – | 1 | – | 8.6 | 0.4 | 1 | – | – | – | – |
| COc1ccc(C2CC(=O)c3c(n(O)c4ccc(Cl)cc4c3=O)C2)cc1 (centres undefined) | 5.7 | 4.6 | 1.2 | – | – | – | 1.4 | 0.6 | 0.6 | – | – | – | – |
| O=C1CC(c2ccccc2)Cc2c1c(=O)c1cc(Cl)ccc1n2O (centres undefined) | 11.5 | 9.3 | 5.6 | 2 | 3 | 2 | 5.7 | 1.8 | 4 | – | – | – | – |
| Cc1ccc(C2C/C(=N\CCCN(C)C)c3c(nc4ccc(Cl)cc4c3O)C2)cc1 (centres undefined) | 9.8 | 6.5 | 1.4 | – | 2 | 2 | 6.6 | – | 0.8 | – | – | – | – |
| O=c1c2c(n(O)c3ccc(Cl)cc13)CC(c1ccc(Cl)c(Cl)c1)C/C2=N\CCCNCCO (centres undefined) | – | 11.6 | 7.9 | 3 | 5 | 4 | 9.6 | 2 | 6.6 | 1 | – | – | – |
| C/N=C1\CC(c2ccc(Cl)c(Cl)c2)Cc2c1c(=O)c1cc(Cl)ccc1n2O (centres undefined) | 10.8 | 10.7 | 3.3 | – | 3 | – | 6.4 | – | – | – | – | – | – |
| Cc1ccc(C2C/C(=N\CCCN(C)C)c3c(n(O)c4ccc(Cl)cc4c3=O)C2)cc1 (centres undefined) | 1 | 6 | 1.8 | – | 4 | 2 | 3 | – | 0.2 | – | – | – | – |
| CCN(CC)Cc1cccc(/N=C2\CC(c3ccc(Cl)c(Cl)c3)Cc3c2c(=O)c2cc(Cl)ccc2n3O)c1 (centres undefined) | 42.6 | 22.6 | 8 | 2 | 4 | 4 | 10.3 | 1.6 | 6.6 | – | – | – | – |
